Activity calls are given as the source filed them. The rule behind the calls is not given here.
What was measured:
Histone deacetylase 1 [1] = molecular target: T1, Histone deacetylase 1 (Homo sapiens, UniProt Q13547); assay: Inhibition of human recombinant HDAC1 after 15 mins by fluorimetric assay
Histone deacetylase 4 = Histone deacetylase 4 (Homo sapiens, UniProt P56524); assay: Inhibition of human recombinant HDAC4 after 15 mins by fluorimetric assay
NB-4 [2] = assay: Induction of p21WAF1/CIP1 expression in human NB4 cells at 5 uM after 24 hrs by Western blot analysis; format: functional, cell-based
Summary of the method: (§1)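 NB4 cells treated with compounds from DMSO, harvested and PBS-washed. Lysis was 15 min at 4 °C in 50 mM Tris-HCl pH 7.4, 150 mM NaCl, 1% NP40, 10 mM NaF, 1 mM PMSF and protease inhibitors, then spun 30 min at 4 °C. Protein was measured by Bradford and lysates immunoblotted, with ERK1 as loading control.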

NB-4 [3] = assay: Effect on differentiation of human NB4 cells assessed as induction of CD11c expression at 5 uM after 48 hrs by propidium iodide staining-base FACS analysis; format: functional
Summary of the method: (§2)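 NB4 cells in RPMI 1640/FBS at 37 °C, 5% CO2, treated with compounds from DMSO. 2.5 × 10^5 cells were pelleted and PBS-washed, then stained 30 min at 4 °C in the dark with PE-anti-CD11c, with PE-IgG as isotype background control. Cells were resuspended in PBS with 0.25 μg/mL PI and analysed by flow cytometry, excluding PI-positive cells. Run in triplicate.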

NB-4 [4] = assay: Cell cycle arrest in human NB4 cells assessed as increase in accumulation at pre-G1 phase at 5 uM after 24 hrs by FACS analysis; format: functional, cell-based
Summary of the method: (§3)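 NB4 acute promyelocytic leukemia cells grown in RPMI 1640 with heat-inactivated FBS, glutamine, antibiotics, 37 °C, 5% CO2. Compounds given from DMSO. They were kept 30 min in the dark, then DNA content was read by flow cytometry with the pre-G1 fraction scored. Run in triplicate.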

NB-4 [5] = assay: Effect on differentiation of human NB4 cells assessed as induction of CD11c expression at 5 uM after 24 hrs by propidium iodide staining-base FACS analysis; format: functional; summary of the method: as §2
Tubulin (Homo sapiens) = Tubulin (Homo sapiens) (UniProt P68371+Q9H4B7+P0DPH7+P68366+Q13509+Q71U36+P04350+Q3ZCM7+P07437+P68363+Q9BQE3+Q6PEY2+Q13885+Q9BVA1+Q9BUF5); assay: Inhibition of HDAC in human NB4 cells assessed as increase in acetylate tubulin level at 5 uM after 24 hrs by Western blot analysis; format: cell-based; conditions: NB-4; summary of the method: as §1
[6] = molecular target: Histone deacetylase (Homo sapiens) (UniProt Q13547+O15379+Q9UBN7+Q92769+Q9UQL6+Q8WUI4+Q9BY41+Q96DB2+P56524+Q9UKV0+Q969S8); conditions: NB-4, at 5 µM
NB-4 [7] = assay: Cell cycle arrest in human NB4 cells assessed as increase in accumulation at pre-G1 phase at 1 uM after 24 hrs by FACS analysis; format: functional, cell-based; summary of the method: as §3
Histone deacetylase 1 [8] = molecular target: T1, Histone deacetylase 1; assay: Ratio of largazole IC50 to compound IC50 for human recombinant HDAC1
NB-4 [9] = assay: Cell cycle arrest in human NB4 cells assessed as mild increase in accumulation at pre-G1 phase at 5 uM after 48 hrs by FACS analysis; format: functional, cell-based; summary of the method: as §3
Histone deacetylase 1 [10] = molecular target: T1, Histone deacetylase 1; assay: Ratio of compound IC50 to largazole IC50 for human recombinant HDAC1
Summary of the method: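 Enzyme was preincubated with compound 15 min at 37 °C, then 50 μM specific fluorogenic substrate was added. Reaction ran 1 h at 37 °C with gentle shaking, read by fluorescence; IC50 derived.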

T1 sequence (Q13547 whole entry): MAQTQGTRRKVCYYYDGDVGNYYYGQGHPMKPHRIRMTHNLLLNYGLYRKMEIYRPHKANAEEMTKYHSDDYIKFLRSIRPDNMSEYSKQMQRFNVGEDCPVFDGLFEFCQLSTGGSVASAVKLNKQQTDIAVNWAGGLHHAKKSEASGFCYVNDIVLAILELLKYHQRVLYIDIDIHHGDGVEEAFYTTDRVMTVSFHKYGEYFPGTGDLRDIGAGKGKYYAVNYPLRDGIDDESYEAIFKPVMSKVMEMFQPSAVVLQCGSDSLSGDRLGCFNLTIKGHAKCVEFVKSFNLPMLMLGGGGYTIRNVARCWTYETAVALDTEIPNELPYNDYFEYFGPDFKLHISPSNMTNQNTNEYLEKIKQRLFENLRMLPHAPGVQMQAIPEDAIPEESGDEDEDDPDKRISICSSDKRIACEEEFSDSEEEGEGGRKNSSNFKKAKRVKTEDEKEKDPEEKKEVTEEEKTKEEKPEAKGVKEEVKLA
Histone deacetylase 4, sequence (P56524 whole entry): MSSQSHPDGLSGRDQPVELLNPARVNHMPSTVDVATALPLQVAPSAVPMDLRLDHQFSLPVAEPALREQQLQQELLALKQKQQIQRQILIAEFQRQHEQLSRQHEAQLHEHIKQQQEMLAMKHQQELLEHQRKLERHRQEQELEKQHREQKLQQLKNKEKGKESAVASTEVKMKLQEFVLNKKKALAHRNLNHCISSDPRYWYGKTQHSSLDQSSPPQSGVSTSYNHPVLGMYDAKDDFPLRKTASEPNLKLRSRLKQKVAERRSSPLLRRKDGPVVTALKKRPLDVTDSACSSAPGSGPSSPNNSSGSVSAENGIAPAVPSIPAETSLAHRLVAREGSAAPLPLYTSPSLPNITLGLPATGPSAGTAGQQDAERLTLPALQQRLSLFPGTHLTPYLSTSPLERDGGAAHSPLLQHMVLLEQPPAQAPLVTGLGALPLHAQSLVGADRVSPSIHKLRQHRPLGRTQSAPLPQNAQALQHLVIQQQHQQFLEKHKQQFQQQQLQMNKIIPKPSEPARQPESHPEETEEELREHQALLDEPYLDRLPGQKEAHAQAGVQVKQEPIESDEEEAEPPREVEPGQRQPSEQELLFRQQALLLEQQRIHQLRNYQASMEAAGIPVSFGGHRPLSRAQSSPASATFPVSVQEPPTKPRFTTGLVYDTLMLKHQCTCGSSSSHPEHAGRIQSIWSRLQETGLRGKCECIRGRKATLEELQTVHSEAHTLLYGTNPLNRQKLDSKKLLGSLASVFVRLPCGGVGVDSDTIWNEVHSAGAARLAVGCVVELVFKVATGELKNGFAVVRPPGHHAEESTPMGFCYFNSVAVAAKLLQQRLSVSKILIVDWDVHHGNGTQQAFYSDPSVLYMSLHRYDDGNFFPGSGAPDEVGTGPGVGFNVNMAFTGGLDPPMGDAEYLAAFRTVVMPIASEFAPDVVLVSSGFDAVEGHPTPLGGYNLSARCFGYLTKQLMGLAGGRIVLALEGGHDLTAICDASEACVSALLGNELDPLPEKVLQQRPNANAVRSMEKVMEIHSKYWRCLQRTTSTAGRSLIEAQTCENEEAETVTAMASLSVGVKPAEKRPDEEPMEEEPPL

| IC50 (Histone deacetylase 1 [1]) [nM] | IC50 (Histone deacetylase 4) [nM] | increase in acetylated tubulin (active/not active) (Tubulin (Homo sapiens)) | inhibition [6] | Ratio IC50 (Histone deacetylase 1 [8]) | Ratio IC50 (Histone deacetylase 1 [10]) | Compound | Activity (NB-4 [2]) | Activity (NB-4 [3]) [%] | Activity (NB-4 [4]) | Activity (NB-4 [5]) [%] | Activity (NB-4 [7]) | Activity (NB-4 [9]) |
| --- | --- | --- | --- | --- | --- | --- | --- | --- | --- | --- | --- | --- |
| 4.5 | 3000 | Active | Active | – | – | CCCCCCCC(=O)SCC/C=C/[C@@H]1CC(=O)NCc2nc(cs2)C2=N[C@@](Cc3ccccc3)(CS2)C(=O)N[C@@H](C(C)C)C(=O)O1 | Active | 5 | Active | 5 | Active | – |
| 13.7 | 7500 | Active | Active | – | – | CCCCCCCC(=O)SCC/C=C/[C@@H]1CC(=O)NCc2nc(cs2)C2=N[C@@H](CS2)C(=O)N[C@@H](C(C)C)C(=O)O1 | Active | 5 | Active | 5 | Active | – |
| 161 | 4900 | Active | Active | – | 10 | CCCCCCCC(=O)SCC/C=C/[C@@H]1CC(=O)NCc2nc(cs2)C2=N[C@@](CC)(CS2)C(=O)N[C@@H](C(C)C)C(=O)O1 | Active | 5 | Active | 5 | Active | – |

The remaining lines, values behind:

| Compound | IC50 (Histone deacetylase 1 [1]) [nM] | IC50 (Histone deacetylase 4) [nM] | increase in acetylated tubulin (active/not active) (Tubulin (Homo sapiens)) | inhibition [6] | Ratio IC50 (Histone deacetylase 1 [8]) | Ratio IC50 (Histone deacetylase 1 [10]) | Activity (NB-4 [2]) | Activity (NB-4 [3]) [%] | Activity (NB-4 [4]) | Activity (NB-4 [5]) [%] | Activity (NB-4 [7]) | Activity (NB-4 [9]) |
| --- | --- | --- | --- | --- | --- | --- | --- | --- | --- | --- | --- | --- |
| CCCCCCCC(=O)SCC/C=C/[C@@H]1CC(=O)NCc2nc(cs2)-c2nc(cs2)C(=O)N[C@@H](C(C)C)C(=O)O1 | 4.7 | 3000 | inactive | Active | 2 | – | – | 5 | inactive | 5 | – | Active |
| CCCCCCCC(=O)SCC/C=C/[C@@H]1CC(=O)NCc2nc(cs2)C2=N[C@@](C)(CS2)C(=O)N[C@@H](C(C)C)C(=O)O1 [LARGAZOLE] | 11.4 | 3000 | Active | Active | – | – | Active | 5 | Active | 5 | Active | – |
| Nc1ccccc1NC(=O)c1ccc(CNC(=O)OCc2cccnc2)cc1 | – | – | – | – | – | – | Active | – | Active | – | – | – |
| O=C(CCCCCCC(=O)Nc1ccccc1)NO | – | – | Active | – | – | – | Active | – | Active | – | – | – |
| CC1=C(/C=C/C(C)=C/C=C/C(C)=C/C(=O)O)C(C)(C)CCC1 | – | – | – | – | – | – | – | – | – | – | Active | – |

From ChEMBL document CHEMBL1177705, “Synthesis and biological characterization of the histone deacetylase inhibitor largazole and C7- modified analogues” (J Med Chem, 2010)
